Publication PMC9499614 (ACS chemical biology, 2022)
Like-named read-outs stand apart in the source and are kept apart here.

Assays:
Sirt7-CLB = assay: NanoBit; type: binding; settings: H3K18-acetylated nucleosomes with ADPr
Procedure, shortened: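 Sirt7 was fused C-terminally to the NanoLuc large-bit fragment and purified natively. […] Buffer: 50 mM Tris pH 8.0, 250 µg/ml BSA. Incubated 20 min at RT. NanoGlow substrate added (50x final dilution), equilibrated 5 min at 37°C, luminescence read every 30 s for 15 min.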

[1] = molecular target: Sirt7-CLB (Sirt7 with the NanoLuc large bit fused to its C-terminus) (UniProt Q9NRC8); assay: split reporter
Sirt7 [2] = molecular target: T1, Sirt7 (Homo sapiens, UniProt Q9NRC8); type: biochemical; settings: saturating H3K18-Deca peptide, variable NAD^+
T1 sequence (Q9NRC8 1-400): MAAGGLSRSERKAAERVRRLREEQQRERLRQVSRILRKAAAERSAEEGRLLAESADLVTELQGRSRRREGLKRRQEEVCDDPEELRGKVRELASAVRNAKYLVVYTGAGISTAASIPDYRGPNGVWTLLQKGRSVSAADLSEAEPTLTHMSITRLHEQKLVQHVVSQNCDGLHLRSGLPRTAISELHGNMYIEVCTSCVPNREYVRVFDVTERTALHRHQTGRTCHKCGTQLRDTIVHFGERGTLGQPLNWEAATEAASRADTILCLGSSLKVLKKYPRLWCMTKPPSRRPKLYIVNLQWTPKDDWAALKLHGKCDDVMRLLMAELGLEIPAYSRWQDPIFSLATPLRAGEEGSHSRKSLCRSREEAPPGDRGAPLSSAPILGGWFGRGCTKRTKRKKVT
Procedure, shortened: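 NAD⁺ serially diluted (10-10000 µM) in 50 mM Tris pH 8.0. Mixed 1:1 with 500 µM (pre-mix) H3K18Ac-DNB or H3K18Deca-DNB peptide in 50 mM Tris pH 8.0, 20% DMSO, 1 mM DTT. Pre-incubated 10 min at 37°C. Started with Sirt7 complex carrying 2 µM nicotinamidase, run 30-60 min, quenched with 6% TFA. HPLC monitored at 400 nm; Michaelis-Menten fit.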

apoSirt7 = molecular target: T2, apoSirt7 (Homo sapiens, UniProt Q9NRC8); assay: Michaelis-Menten kinetics with variable H3K18 acylated peptide, apoSirt7; type: biochemical; settings: uncomplexed Sirt7, H3K18Ac
T2 sequence (Q9NRC8 1-400): T1 sequence (Q9NRC8 1-400)
Procedure, shortened: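 Acylated H3K18 peptide serially diluted in 50 mM Tris pH 8.0 with 20% DMSO. 20 µL of Sirt7 solution was mixed with 20 µL of peptide at 37°C. Reactions were started with 10 µL of 10 mM NAD⁺ stock, run 5-60 min at 37°C and quenched with 6% TFA. Products were resolved by C18 HPLC. Product concentration = deacetylated/acetylated peak ratio × total substrate. Three independent experiments; Michaelis-Menten fit.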

[3] = system: acidic patch regions of nucleosomes; assay: LANA-FAM nucleosome binding and competition with Sirt7; parameters: species or system human; settings: LANA-FAM pre-bound to nucleosomes, fluorescence anisotropy
Sirt7 [4] = molecular target: T1, Sirt7; settings: cited from earlier work; for activity of recombinant apoSirt7 (in words): in vitro

Molecule: Nc1ncnc2c1ncn2[C@@H]1O[C@H](COP(=O)(O)OP(=O)(O)OC[C@H]2OC(O)[C@H](O)[C@@H]2O)[C@@H](O)[C@H]1O (stereo partly shown) [ADPr, ADP-ribose]
- reduction in Kd value on ADPr addition (Sirt7-CLB): 2.5 fold

Molecule: H3K18-acetylated small bit nucleosomes (SMB-AcNucs) (from UniProt P0C0S8 1-130; P68431 1-136; P62805 1-103) (complex)
- Kd [1]: 3.75 nM

Molecule: Sirt7: 400 amino acid protein within the Class III deacetylase family; recombinant, E. coli
- Km (Sirt7 [2]; read-out: KM^NAD, 50 mM Tris pH 8.0, 37°C, 30-60 min, HPLC): 680 ± 80 µM
- kcat/KM (Sirt7 [2]): 32±4.1 M^−1x s^−1
- kcat (Sirt7 [2]; 50 mM Tris pH 8.0, 37°C, 30-60 min, HPLC): 0.022 ± 0.001 s⁻¹
- H3K18 deacetylation activity (in words) (apoSirt7): very low, but readily measurable H3K18 deacetylation activity
- displacement of LANA-FAM from nucleosomes (in words) [3]: Competitive displacement of LANA-FAM peptide from the pre-formed LANA-nucleosomal complex
- activity of recombinant apoSirt7 (in words) (Sirt7 [4]; no reference number at the word, ref [19],[28] in sentence): completely inactive
- activity of recombinant apoSirt7 (in words) (Sirt7 [4]; ref [19]): completely inactive
- activity of apoSirt7 (in words) (Sirt7 [4]; ref [19],[40]): inactive
